Tests used:
[1] = target: T1, Adrenergic receptor alpha-1 (Rattus norvegicus, UniProt P15823+P23944+P43140); assay: Binding affinity towards Alpha-1 adrenergic receptor in rat brain using [3H]prazosin; assay type: tissue-based
T1 sequence (P15823 whole entry): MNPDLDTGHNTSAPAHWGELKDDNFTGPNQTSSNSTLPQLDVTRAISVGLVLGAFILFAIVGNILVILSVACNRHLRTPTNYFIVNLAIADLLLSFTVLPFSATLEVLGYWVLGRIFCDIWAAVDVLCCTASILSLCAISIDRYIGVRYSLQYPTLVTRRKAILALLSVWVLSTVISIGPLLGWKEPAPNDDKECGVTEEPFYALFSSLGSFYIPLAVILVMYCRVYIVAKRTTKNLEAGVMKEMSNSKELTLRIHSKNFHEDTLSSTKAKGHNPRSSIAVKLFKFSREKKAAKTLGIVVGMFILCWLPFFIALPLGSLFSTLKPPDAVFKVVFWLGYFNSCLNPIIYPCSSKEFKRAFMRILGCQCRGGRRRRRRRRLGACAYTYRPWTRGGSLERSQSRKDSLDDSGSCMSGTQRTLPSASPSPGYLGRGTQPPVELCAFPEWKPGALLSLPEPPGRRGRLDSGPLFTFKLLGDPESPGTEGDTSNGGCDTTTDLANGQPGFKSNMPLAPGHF
T1 sequence (P23944 whole entry): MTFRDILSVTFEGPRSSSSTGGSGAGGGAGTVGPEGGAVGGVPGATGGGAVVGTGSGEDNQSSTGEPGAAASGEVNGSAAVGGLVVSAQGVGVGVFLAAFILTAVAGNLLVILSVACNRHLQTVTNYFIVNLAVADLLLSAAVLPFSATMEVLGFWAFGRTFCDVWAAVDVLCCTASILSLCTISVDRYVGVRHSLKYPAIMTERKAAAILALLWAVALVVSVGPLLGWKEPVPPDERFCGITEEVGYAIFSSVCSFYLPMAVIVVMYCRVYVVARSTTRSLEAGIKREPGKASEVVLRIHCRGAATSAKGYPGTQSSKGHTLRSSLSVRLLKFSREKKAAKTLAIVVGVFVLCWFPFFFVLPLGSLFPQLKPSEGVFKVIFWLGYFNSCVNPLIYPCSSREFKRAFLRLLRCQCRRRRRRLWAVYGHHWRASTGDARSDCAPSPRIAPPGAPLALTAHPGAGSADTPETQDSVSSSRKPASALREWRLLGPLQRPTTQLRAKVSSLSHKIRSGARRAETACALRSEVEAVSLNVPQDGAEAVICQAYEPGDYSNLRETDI
T1 sequence (P43140 whole entry): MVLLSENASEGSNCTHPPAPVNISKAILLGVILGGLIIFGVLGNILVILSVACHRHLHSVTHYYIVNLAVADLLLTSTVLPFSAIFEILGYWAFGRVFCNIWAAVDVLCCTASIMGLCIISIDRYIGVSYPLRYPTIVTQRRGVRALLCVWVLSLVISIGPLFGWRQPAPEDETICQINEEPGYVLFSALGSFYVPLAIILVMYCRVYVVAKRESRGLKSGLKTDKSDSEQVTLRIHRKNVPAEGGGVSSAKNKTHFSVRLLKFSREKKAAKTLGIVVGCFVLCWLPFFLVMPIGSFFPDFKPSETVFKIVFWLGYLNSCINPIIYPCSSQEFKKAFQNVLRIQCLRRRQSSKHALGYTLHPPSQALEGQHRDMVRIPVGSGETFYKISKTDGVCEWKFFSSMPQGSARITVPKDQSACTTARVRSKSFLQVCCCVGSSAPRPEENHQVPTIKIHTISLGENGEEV

Mus musculus = assay: In vivo effective dose in mice after intraperitoneal administration using standard sound induced seizures assay; assay type: functional; conditions: ip
In short: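 DBA/2 mice; compound given intraperitoneally 30 min before sound-induced seizure testing; ED50 in mg/kg.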

[2] = Inhibition of [3H]25-6981 binding to N-methyl-D-aspartate glutamate receptor 2B of rat brain
[3] = target: T1, Adrenergic receptor alpha-1; assay: Binding affinity towards alpha receptor in rat brain using [3H]prazosin as radioligand; assay type: tissue-based
[4] = target: T2, Muscarinic acetylcholine receptor M1 (Rattus norvegicus, UniProt P08482); assay: Binding affinity towards Muscarinic acetylcholine receptor M1 in […] using [3H]pirenzepine as radioligand
T2 sequence (P08482 whole entry): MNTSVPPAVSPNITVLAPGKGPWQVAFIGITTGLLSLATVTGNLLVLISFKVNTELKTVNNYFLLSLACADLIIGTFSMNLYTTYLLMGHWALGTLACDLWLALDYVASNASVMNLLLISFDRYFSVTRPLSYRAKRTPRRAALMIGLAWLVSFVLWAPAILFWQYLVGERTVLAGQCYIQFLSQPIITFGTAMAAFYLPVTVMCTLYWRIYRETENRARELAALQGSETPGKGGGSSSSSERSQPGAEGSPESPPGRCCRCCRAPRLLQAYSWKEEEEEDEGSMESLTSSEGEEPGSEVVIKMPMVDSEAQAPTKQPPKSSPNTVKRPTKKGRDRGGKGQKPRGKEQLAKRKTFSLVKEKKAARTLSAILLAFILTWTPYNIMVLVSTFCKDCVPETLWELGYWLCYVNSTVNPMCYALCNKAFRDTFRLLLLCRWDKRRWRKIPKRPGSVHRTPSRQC

[5] = Binding affinity towards N-methyl-D-aspartate (NMDA) receptor in rat brain using [3H]-25-6981 as radioligand; assay type: tissue-based
[6] = target: T2, Muscarinic acetylcholine receptor M1; assay: Binding affinity towards muscarinic acetylcholine receptor M1 in […] using [3H]pirenzepine as radioligand

Row | SMILES | Ki [1] | Ki [2] | Ki [3] | Ki [4] | Ki [5] | Ki [6] | ED50 (Mus musculus)
1 | C[C@@H]([C@H](O)c1ccc(O)cc1)N1CCC(Cc2ccccc2)CC1 [(R,S)-IFENPRODIL] | 12 nM | – | – | – | – | – | 16 mg/kg
2 | Clc1ccc2c(c1)CN(c1ccncc1)CC2 | 1300 nM | 37 nM | – | – | – | 1000 nM | –
3 | OCCNc1ccnc(N2CCc3ccccc3C2)c1 | 2300 nM | 2 nM | – | – | – | – | 13 mg/kg
4 | Clc1cccc2c1CN(c1ccncc1)CC2 | 3800 nM | 26 nM | – | – | – | 650 nM | –
5 | COc1cc2c(cc1OC)CN(c1ccncc1)CC2 | – | 28000 nM | – | – | – | – | –
6 | Clc1cccc2c1CCN(c1ccncc1)C2 | 1500 nM | 8 nM | – | – | – | 660 nM | 2 mg/kg
7 | CCOC(=O)C(=O)Nc1cc(N2CCc3ccccc3C2)cc(C)n1 | – | – | 12000 nM | 11000 nM | 8 nM | – | –
8 | CC1CN(c2ccncc2)Cc2ccccc21 (stereo not given) | 2200 nM | 25 nM | – | – | – | 900 nM | –
9 | Clc1ccc2c(c1)CCN(c1ccncc1)C2 | – | 230 nM | – | – | – | – | –

Further lines, with some results ahead:

Row | Ki [1] | Ki [2] | Ki [3] | Ki [4] | Ki [5] | Ki [6] | SMILES | ED50 (Mus musculus)
10 | – | 75 nM | – | – | – | – | Cc1cc(N2CCc3ccccc3C2)c2ccccc2n1 | –
11 | – | – | 20000 nM | 60000 nM | 15 nM | – | Cc1cc(N2CCc3ccccc3C2)cc(NC(=O)CO)n1 | –
12 | – | – | 5700 nM | – | 8 nM | – | Cc1cc(N2CCc3ccccc3C2)ccn1 | –
13 | – | – | 1700 nM | 6700 nM | 22 nM | – | OCCNc1cc(N2CCc3ccccc3C2)c2ccccc2n1 | –
14 | – | – | 2100 nM | 400 nM | 2 nM | – | Nc1cc(N2CCc3ccccc3C2)ccn1 | –
15 | 430 nM | 3.5 nM | – | – | – | – | OCCNc1cc(N2CCc3ccccc3C2)nc2ccccc12 | < 12 mg/kg
16 | 3200 nM | 29 nM | – | – | – | 2600 nM | c1ccc2c(c1)CCN(c1ccnc3ccccc13)C2 | 25 mg/kg
17 | – | – | 3500 nM | 6800 nM | 2 nM | – | Cc1cc(N2CCc3ccccc3C2)cc(NCCO)n1 | 18 mg/kg
18 | – | – | 120 nM | – | 19 nM | – | Nc1cc(N2CCc3ccccc3C2)c2ccccc2n1 | –
19 | – | – | 1500 nM | 2600 nM | 4 nM | – | Cc1cc(N2CCc3ccccc3C2)cc(N)n1 | –
20 | 5800 nM | 8 nM | – | – | – | 720 nM | c1ccc2c(c1)CCN(c1ccncc1)C2 | 3 mg/kg

Source: ChEMBL document CHEMBL1136393, “4-(3,4-dihydro-1H-isoquinolin-2yl)-pyridines and 4-(3,4-dihydro-1H-isoquinolin-2-yl)-quinolines as potent NR1/2B subtype selective NMDA receptor antagonists” (Bioorg Med Chem Lett, 2003)
